Measurements taken from ChEMBL document CHEMBL1143772, “Samarium(II) promoted stereoselective synthesis of antiproliferative cis-beta-alkoxy-gamma-alkyl-gamma-lactones” (2007).

Columns and labels:
Assay type in all cases: functional
[1] = test system: A2780; experiment: Antiproliferative activity against human A2780 cells after 48 hrs by SRB assay; settings: A2780, 48 h; for CC50: read-out: LC50 (the source's name)
Method in brief: (§1)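 NCI protocol, SRB read-out after 48 h continuous drug exposure; top test concentration 100 µM. A dose–response curve gives percentage growth (PG). GI50, TGI and LC50 are the concentrations at PG +50, 0 and −50. Values in µM, means of two to four experiments with standard deviation.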

[2] = test system: SW1573; experiment: Antiproliferation activity against human SW1573 cells after 48 hrs by SRB assay; settings: SW1573, 48 h; method in brief: as §1
[3] = test system: WiDr; experiment: Antiproliferation activity against human WiDr cells after 48 hrs by SRB assay; settings: for CC50: read-out: LC50 (the source's name); method in brief: as §1

SMILES	GI50 [1] [µM]	GI50 [2] [µM]	LC50 (concentration giving 50% net cell kill) [2] [µM]	TGI [2] [µM]	GI50 [3] [µM]	TGI [1] [µM]	CC50 [1] [µM]	TGI [3] [µM]	CC50 [3] [µM]
CCCCCCC[C@H]1OC(=O)C[C@H]1OC1C=CCCC1 (some centres not stated)	84	23	95	49					
CCCCCCC[C@H]1OC(=O)C[C@H]1OCc1ccccc1	63	52			44				
CCCCCCC[C@H]1OC(=O)C[C@H]1OC1CCCCC1	16	18	71	36	16	31	61	33	71
C=CC(CCCCC)O[C@@H]1CC(=O)O[C@@H]1CCCCCCC (some centres not stated)	19	27	96	78	27	42	88	81	97
C#CC(CCCCCCC)O[C@@H]1CC(=O)O[C@@H]1CCCCCCC (some centres not stated)	22	32	97	83	32	51	80	86	
C=CCC(C)O[C@@H]1CC(=O)O[C@@H]1CCCCCCC (some centres not stated)	48	33		83	39				
